Data taken from PubChem BioAssay.
A number with no mark means an inactive call.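 How the source made its calls, unless noted: active means growth inhibition above a set limit, 3 SD over mean compound inhibition, in both replicates (cut at about 43% in these data); inconclusive means above the limit in only one replicate; inactive means at or below the limit in both replicates.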

Experiment: OD615 S. cerevisiae growth inhibition, permissive medium, pilot counter-assay, permissive growth control for S. cerevisiae lifespan shortening project (AID 705;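 active means growth inhibition above 25% in both replicates, a cutoff set 3 SD above the mean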)
Conditions: OD615, 24 h, at 10 µM, stronger effect = higher value
Method in brief: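 Test system: Saccharomyces cerevisiae strain carrying genetically modified DeaD replicative-lifespan system; buffer or medium: SC raffinose/galactose permissive medium; dosing: one dose 10 µM, DMSO 0.25% final; times: 24 h exposure, 30 °C; measured by: OD at 615 nm; read-out basis: growth inhibition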
Molecule CCCc1cc(=O)oc2cc3occ(C)c3cc12 has a growth inhibition of -10.3%. In the case of COc1ccc(OC)c(CN2CCN(c3ccccc3OC)CC2)c1, the growth inhibition is reported as -7.27%. With CC(C)(C)OC(=O)N1CCC(C(N)=O)CC1 the growth inhibition was -1.93%. In the case of CC1=C(C(N)=O)C(c2ccccn2)n2nc(SCc3ccccc3Cl)nc2N1 (stereo not drawn), the growth inhibition is reported as -4.42%. Work on COc1cc(C2NC(=O)NC(C)=C2C(=O)OC2CCCCC2)cc(Br)c1O (stereo not drawn) yielded a growth inhibition of -9.15%. In the case of CC1CCCN(C(=O)c2ccc3c(c2)C(=O)N(CCC2=CCCCC2)C3=O)C1 (stereo not drawn), the growth inhibition is reported as -5.42%. COc1ccc(N2CSC3=C(C#N)C(c4cccc(OC)c4OC)CC(=O)N3C2)cc1 (stereo not drawn) showed a growth inhibition of -1.74%. Molecule COC(=O)C1C2C=CC3(CN(C(C)C)C(=O)C13)O2 (stereo not drawn) has a growth inhibition of -11.7%.

Experiment: Restrictive medium S. cerevisiae growth inhibition, OD615, pilot screen of yeast lifespan reduction project, restrictive growth control (AID 706);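 further: modified DeaD lifespan yeast strain shifted to restrictive glucose medium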
Conditions: OD615, 48 h, at 10 µM, stronger effect = higher value
Method in brief: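 material = engineered S. cerevisiae DeaD strain | buffer or medium = glucose-based CSMM-D restrictive medium | dosing = one concentration, 10 µM final, 0.25% DMSO | schedule = 4 h pre-growth plus 48 h compound exposure, 30 °C | detection = OD615 absorbance reading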
In the case of COc1ccc(-c2noc(-c3ccccc3F)n2)cc1, the growth inhibition is reported as -12%. With CCOC(=O)N1CCN(C(=O)C(C)(C)Oc2ccc(Cl)cc2)CC1 the growth inhibition was -2.48%. CCOc1ccc(C2CC(c3ccc(CC)cc3)Nc3nc(N)nn32)cc1 (stereo not drawn) gave a growth inhibition of 21.5%. Molecule O=C(Cn1cc2c(n1)CCCCC2)NCc1ccccn1 has a growth inhibition of -16.1%. Work on O=C(Nc1ccc(Cl)cn1)c1cccc(F)c1 yielded a growth inhibition of 3.83%. CCCn1c(C(O)c2ccc3c(c2)OCO3)nc2ccccc21 (stereo not drawn) showed a growth inhibition of -13.8%. In the case of COc1ccc(-n2nc3c(c2NC(=O)c2ccc(Br)cc2)CS(=O)C3)cc1 (stereo not drawn), the growth inhibition is reported as 4.82%. Molecule CC1CCCCN1c1nnc(NC(=O)Cn2c(=O)oc3ccccc32)s1 (stereo not drawn) has a growth inhibition of -14.8%. In the case of Cc1ncc(CO)c2cc(S(=O)(=O)c3ccc(F)cc3)c(=O)oc12, the growth inhibition is reported as -4.46%. In the case of COc1ccc(C/C(N)=N/n2cnnc2)cc1, the growth inhibition is reported as -3.72%. Cc1cc(C)cc(N(CC(=O)N2CCN(Cc3ccccc3)CC2)S(=O)(=O)c2c(C)noc2C)c1 gave a growth inhibition of -29.5%. With COc1ccccc1NC(=O)Cn1cnc2c(oc3ccccc32)c1=O the growth inhibition was -11.6%. In the case of O=C1CCCC2=C1C1(O)C(=O)c3ccccc3C1(O)O2 (stereo not drawn), the growth inhibition is reported as -16%. Molecule Cc1cc(C)c(NC(=O)C(C)(C)C)c(Cl)c1 has a growth inhibition of 6.2%. Cc1c(NC(=O)Oc2ccccc2)sc(=S)n1C gave a growth inhibition of 34.4%. Molecule O=C(c1ccc(CN2CCOCC2)cc1)N1CCN(Cc2ccccc2)CC1 has a growth inhibition of -5.85%. Work on Cc1cccc(N(C)c2cc(C)nc3ncnn23)c1 yielded a growth inhibition of 3.99%. In the case of Cc1oc2cc(O)ccc2c(=O)c1N1C(=O)c2ccccc2C1=O, the growth inhibition is reported as 0.06%. For Cc1ccc(C2CC(c3ccc(F)cc3)Nc3nc(N)nn32)cc1 (stereo not drawn), the growth inhibition was 5.93%. For CCOC(=O)c1c(C)n(C)c2cc(Br)c(C(=O)OC)cc12, the growth inhibition was -4.36%. In the case of COc1ccc(N(CC(=O)NCc2ccco2)S(=O)(=O)c2c(C)nn(C)c2C)cc1, the growth inhibition is reported as -12.6%. For CC1CCC(NC(=O)CC2Oc3ccccc3NC2=O)CC1 (stereo not drawn), the growth inhibition was 2.4%. For COc1ccccc1N1CCN(C(=O)c2cc3cc(Br)ccc3oc2=O)CC1, the growth inhibition was -11.9%. Work on O=C(NC1CCCCCC1)C1CCN(S(=O)(=O)c2cccc3cccnc23)CC1 yielded a growth inhibition of 6.42%. CCOc1ccc2[nH]c(C)c(CN3CCOCC3)c(=O)c2c1 gave a growth inhibition of -5.17%. COc1ccc(OC)c(CCNC(=O)C2CCN(c3nnc(-n4cccc4)s3)CC2)c1 showed a growth inhibition of -20.5%. With CN1C(=O)C(O)(CC(=O)c2cccnc2)c2ccccc21 (stereo not drawn) the growth inhibition was -7.81%. Work on COc1ccc(C2C(C(=O)NCC3CCCO3)c3cc(OC)c(OC)cc3C(=O)N2C)cc1OC (stereo not drawn) yielded a growth inhibition of -13.4%. Work on Cc1cc(OCC(=O)Nc2cc(-c3nn4c(C)nnc4s3)ccc2C)ccc1Cl yielded a growth inhibition of 27.5%. Cc1ccccc1-n1c(Cn2c(=O)sc3ccccc32)nnc1SCC(=O)Nc1nccs1 gave a growth inhibition of -13%. CN=C1SC(CC(=O)Nc2ccccc2F)C(=O)N1C (stereo not drawn) gave a growth inhibition of 0.465%. With CCSc1nnc(NC(=O)CSc2nc3c(c(=O)n2CCOC)SC(C)C3)s1 (stereo not drawn) the growth inhibition was -1.1%. In the case of CCCc1cc(=O)oc2cc3occ(C)c3cc12, the growth inhibition is reported as 2.5%. COc1ccc(OC)c(CN2CCN(c3ccccc3OC)CC2)c1 showed a growth inhibition of -8.51%. In the case of CC(C)(C)OC(=O)N1CCC(C(N)=O)CC1, the growth inhibition is reported as 0.2%. Molecule CC1=C(C(N)=O)C(c2ccccn2)n2nc(SCc3ccccc3Cl)nc2N1 (stereo not drawn) has a growth inhibition of -12.1%. For COc1cc(C2NC(=O)NC(C)=C2C(=O)OC2CCCCC2)cc(Br)c1O (stereo not drawn), the growth inhibition was -9.77%. CC1CCCN(C(=O)c2ccc3c(c2)C(=O)N(CCC2=CCCCC2)C3=O)C1 (stereo not drawn) gave a growth inhibition of -30.7%. COc1ccc(N2CSC3=C(C#N)C(c4cccc(OC)c4OC)CC(=O)N3C2)cc1 (stereo not drawn) showed a growth inhibition of 26.5%. Molecule COC(=O)C1C2C=CC3(CN(C(C)C)C(=O)C13)O2 (stereo not drawn) has a growth inhibition of -17.2%.
